Data published in ChEMBL document CHEMBL5058577, “EUbOPEN Chemogenomics Library 2 (Multiplex)” (2022).

System: HEK-293T
Assay: Multiplex assay against HEK293T
Assay type: toxicity, cell-based
Settings: human
Summary of the method: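 Hoechst33342, BioTracker Green Microtubule Cytoskeleton Dye, MitoTracker Red and Annexin V Alexa Fluor 680 were added to live cells at seeding, and imaging on a CQ1 microscope at 37°C and 5% CO2 followed compound addition. Gating by CellPathfinder machine learning separated cells into Hoechst high-intensity objects or normal cells, then normal cells into healthy, pyknosed or fragmented nuclei, then pyknosed cells into mitotic or apoptotic. Per cents of healthy-nucleus cells are reported for the tubulin, mitochondrial-mass and membrane-permeability phenotypes.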

[1] = 12 h, 1 µM, compound concentration 1 uM, replicate 1
[2] = 12 h, 1 µM, compound concentration 1 uM, replicate 2
[3] = 12 h, 10 µM, compound concentration 10 uM, replicate 1
[4] = 12 h, 10 µM, compound concentration 10 uM, replicate 2
[5] = 24 h, 1 µM, compound concentration 1 uM, replicate 1
[6] = 24 h, 1 µM, compound concentration 1 uM, replicate 2
[7] = 24 h, 10 µM, compound concentration 10 uM, replicate 1
[8] = 24 h, 10 µM, compound concentration 10 uM, replicate 2
[9] = 48 h, 1 µM, compound concentration 1 uM, replicate 1
[10] = 48 h, 1 µM, compound concentration 1 uM, replicate 2
[11] = 48 h, 10 µM, compound concentration 10 uM, replicate 1
[12] = 48 h, 10 µM, compound concentration 10 uM, replicate 2

Compound: N#Cc1c(N)nc(SCc2csc(-c3ccc(Cl)cc3)n2)c(C#N)c1-c1ccc(OCCO)cc1 [CAPADENOSON]
- Population Apoptotic (%) [1]: 36%
- Population Fragmented Nuclei (%) [1]: 6%
- Population Healthy Nuclei (%) [1]: 79%
- Population Hoechst High Intensity Objects (%) [1]: 8%
- Population Membrane Permeable-Phenotype (%) [1]: 0%
- Population Mitochondria Different-Phenotype (%) [1]: 59%
- Population Mitotic Cells (%) [1]: 63%
- Population Normal (%) [1]: 91%
- Population Pyknosed Nuclei (%) [1]: 13%
- Population Tubulin-Different-Phenotype (%) [1]: 44%
- Total Cell Count [1]: 373
- Population Apoptotic (%) [2]: 54%
- Population Healthy Nuclei (%) [2]: 80%
- Population Hoechst High Intensity Objects (%) [2]: 4%
- Population Mitochondria Different-Phenotype (%) [2]: 60%
- Population Mitotic Cells (%) [2]: 45%
- Population Normal (%) [2]: 95%
- Population Pyknosed Nuclei (%) [2]: 12%
- Population Tubulin-Different-Phenotype (%) [2]: 34%
- Total Cell Count [2]: 375
- Population Apoptotic (%) [3]: 57%
- Population Fragmented Nuclei (%) [3]: 7%
- Population Healthy Nuclei (%) [3]: 75%
- Population Hoechst High Intensity Objects (%) [3]: 12%
- Population Membrane Permeable-Phenotype (%) [3]: 0%
- Population Mitochondria Different-Phenotype (%) [3]: 82%
- Population Mitotic Cells (%) [3]: 42%
- Population Normal (%) [3]: 87%
- Population Pyknosed Nuclei (%) [3]: 17%
- Population Tubulin-Different-Phenotype (%) [3]: 62%
- Total Cell Count [3]: 307
- Population Apoptotic (%) [4]: 70%
- Population Fragmented Nuclei (%) [4]: 6%
- Population Healthy Nuclei (%) [4]: 73%
- Population Hoechst High Intensity Objects (%) [4]: 14%
- Population Membrane Permeable-Phenotype (%) [4]: 1%
- Population Mitochondria Different-Phenotype (%) [4]: 85%
- Population Mitotic Cells (%) [4]: 29%
- Population Normal (%) [4]: 85%
- Population Pyknosed Nuclei (%) [4]: 20%
- Population Tubulin-Different-Phenotype (%) [4]: 63%
- Total Cell Count [4]: 388
- Population Apoptotic (%) [5]: 36%
- Population Fragmented Nuclei (%) [5]: 5%
- Population Healthy Nuclei (%) [5]: 76%
- Population Hoechst High Intensity Objects (%) [5]: 6%
- Population Membrane Permeable-Phenotype (%) [5]: 2%
- Population Mitochondria Different-Phenotype (%) [5]: 38%
- Population Mitotic Cells (%) [5]: 63%
- Population Normal (%) [5]: 93%
- Population Pyknosed Nuclei (%) [5]: 17%
- Population Tubulin-Different-Phenotype (%) [5]: 34%
- Total Cell Count [5]: 450
- Population Apoptotic (%) [6]: 37%
- Population Fragmented Nuclei (%) [6]: 7%
- Population Healthy Nuclei (%) [6]: 79%
- Population Hoechst High Intensity Objects (%) [6]: 4%
- Population Membrane Permeable-Phenotype (%) [6]: 0%
- Population Mitochondria Different-Phenotype (%) [6]: 44%
- Population Mitotic Cells (%) [6]: 62%
- Population Normal (%) [6]: 95%
- Population Pyknosed Nuclei (%) [6]: 12%
- Population Tubulin-Different-Phenotype (%) [6]: 23%
- Total Cell Count [6]: 456
- Population Apoptotic (%) [7]: 65%
- Population Fragmented Nuclei (%) [7]: 8%
- Population Healthy Nuclei (%) [7]: 68%
- Population Hoechst High Intensity Objects (%) [7]: 14%
- Population Membrane Permeable-Phenotype (%) [7]: 0%
- Population Mitochondria Different-Phenotype (%) [7]: 94%
- Population Mitotic Cells (%) [7]: 34%
- Population Normal (%) [7]: 85%
- Population Pyknosed Nuclei (%) [7]: 22%
- Population Tubulin-Different-Phenotype (%) [7]: 62%
- Total Cell Count [7]: 319
- Population Apoptotic (%) [8]: 73%
- Population Fragmented Nuclei (%) [8]: 4%
- Population Hoechst High Intensity Objects (%) [8]: 13%
- Population Mitochondria Different-Phenotype (%) [8]: 89%
- Population Mitotic Cells (%) [8]: 26%
- Population Normal (%) [8]: 86%
- Population Pyknosed Nuclei (%) [8]: 26%
- Population Tubulin-Different-Phenotype (%) [8]: 61%
- Total Cell Count [8]: 391
- Population Apoptotic (%) [9]: 31%
- Population Fragmented Nuclei (%) [9]: 10%
- Population Healthy Nuclei (%) [9]: 79%
- Population Hoechst High Intensity Objects (%) [9]: 4%
- Population Membrane Permeable-Phenotype (%) [9]: 1%
- Population Mitochondria Different-Phenotype (%) [9]: 32%
- Population Mitotic Cells (%) [9]: 68%
- Population Normal (%) [9]: 95%
- Population Pyknosed Nuclei (%) [9]: 10%
- Population Tubulin-Different-Phenotype (%) [9]: 23%
- Total Cell Count [9]: 621
- Population Apoptotic (%) [10]: 32%
- Population Fragmented Nuclei (%) [10]: 11%
- Population Healthy Nuclei (%) [10]: 80%
- Population Hoechst High Intensity Objects (%) [10]: 3%
- Population Membrane Permeable-Phenotype (%) [10]: 2%
- Population Mitochondria Different-Phenotype (%) [10]: 23%
- Population Mitotic Cells (%) [10]: 67%
- Population Normal (%) [10]: 96%
- Population Pyknosed Nuclei (%) [10]: 8%
- Population Tubulin-Different-Phenotype (%) [10]: 18%
- Total Cell Count [10]: 787
- Population Apoptotic (%) [11]: 66%
- Population Fragmented Nuclei (%) [11]: 11%
- Population Healthy Nuclei (%) [11]: 68%
- Population Hoechst High Intensity Objects (%) [11]: 12%
- Population Membrane Permeable-Phenotype (%) [11]: 0%
- Population Mitochondria Different-Phenotype (%) [11]: 89%
- Population Mitotic Cells (%) [11]: 33%
- Population Normal (%) [11]: 87%
- Population Pyknosed Nuclei (%) [11]: 20%
- Population Tubulin-Different-Phenotype (%) [11]: 67%
- Total Cell Count [11]: 406
- Population Apoptotic (%) [12]: 63%
- Population Fragmented Nuclei (%) [12]: 12%
- Population Healthy Nuclei (%) [12]: 73%
- Population Hoechst High Intensity Objects (%) [12]: 10%
- Population Mitochondria Different-Phenotype (%) [12]: 88%
- Population Mitotic Cells (%) [12]: 36%
- Population Normal (%) [12]: 89%
- Population Pyknosed Nuclei (%) [12]: 14%
- Population Tubulin-Different-Phenotype (%) [12]: 64%
- Total Cell Count [12]: 423

Compound: Cc1ccc(-c2ccc(F)cc2COc2ccc(CCC(=O)O)cc2)cc1
- Population Apoptotic (%) [1]: 42%
- Population Fragmented Nuclei (%) [1]: 6%
- Population Healthy Nuclei (%) [1]: 82%
- Population Hoechst High Intensity Objects (%) [1]: 9%
- Population Mitochondria Different-Phenotype (%) [1]: 36%
- Population Mitotic Cells (%) [1]: 57%
- Population Normal (%) [1]: 90%
- Population Tubulin-Different-Phenotype (%) [1]: 18%
- Total Cell Count [1]: 465
- Population Apoptotic (%) [2]: 33%
- Population Healthy Nuclei (%) [2]: 77%
- Population Mitochondria Different-Phenotype (%) [2]: 50%
- Population Mitotic Cells (%) [2]: 66%
- Population Pyknosed Nuclei (%) [2]: 15%
- Total Cell Count [2]: 324
- Population Apoptotic (%) [3]: 32%
- Population Fragmented Nuclei (%) [3]: 10%
- Population Healthy Nuclei (%) [3]: 79%
- Population Hoechst High Intensity Objects (%) [3]: 7%
- Population Mitochondria Different-Phenotype (%) [3]: 46%
- Population Mitotic Cells (%) [3]: 67%
- Population Normal (%) [3]: 92%
- Population Pyknosed Nuclei (%) [3]: 10%
- Population Tubulin-Different-Phenotype (%) [3]: 33%
- Total Cell Count [3]: 329
- Population Apoptotic (%) [4]: 42%
- Population Fragmented Nuclei (%) [4]: 7%
- Population Healthy Nuclei (%) [4]: 83%
- Population Hoechst High Intensity Objects (%) [4]: 6%
- Population Mitochondria Different-Phenotype (%) [4]: 58%
- Population Mitotic Cells (%) [4]: 57%
- Population Normal (%) [4]: 93%
- Population Pyknosed Nuclei (%) [4]: 9%
- Population Tubulin-Different-Phenotype (%) [4]: 15%
- Total Cell Count [4]: 396
- Population Apoptotic (%) [5]: 16%
- Population Fragmented Nuclei (%) [5]: 10%
- Population Healthy Nuclei (%) [5]: 82%
- Population Hoechst High Intensity Objects (%) [5]: 3%
- Population Mitochondria Different-Phenotype (%) [5]: 16%
- Population Mitotic Cells (%) [5]: 84%
- Population Normal (%) [5]: 96%
- Population Pyknosed Nuclei (%) [5]: 7%
- Population Tubulin-Different-Phenotype (%) [5]: 10%
- Total Cell Count [5]: 688
- Population Apoptotic (%) [6]: 52%
- Population Fragmented Nuclei (%) [6]: 9%
- Population Healthy Nuclei (%) [6]: 80%
- Population Hoechst High Intensity Objects (%) [6]: 7%
- Population Mitochondria Different-Phenotype (%) [6]: 33%
- Population Mitotic Cells (%) [6]: 47%
- Population Normal (%) [6]: 92%
- Population Pyknosed Nuclei (%) [6]: 9%
- Population Tubulin-Different-Phenotype (%) [6]: 13%
- Total Cell Count [6]: 445
- Population Apoptotic (%) [7]: 36%
- Population Fragmented Nuclei (%) [7]: 11%
- Population Healthy Nuclei (%) [7]: 76%
- Population Hoechst High Intensity Objects (%) [7]: 5%
- Population Mitochondria Different-Phenotype (%) [7]: 30%
- Population Mitotic Cells (%) [7]: 63%
- Population Normal (%) [7]: 94%
- Population Tubulin-Different-Phenotype (%) [7]: 18%
- Total Cell Count [7]: 397
- Population Apoptotic (%) [8]: 51%
- Population Fragmented Nuclei (%) [8]: 6%
- Population Healthy Nuclei (%) [8]: 87%
- Population Hoechst High Intensity Objects (%) [8]: 3%
- Population Mitochondria Different-Phenotype (%) [8]: 37%
- Population Mitotic Cells (%) [8]: 48%
- Population Normal (%) [8]: 96%
- Population Pyknosed Nuclei (%) [8]: 6%
- Population Tubulin-Different-Phenotype (%) [8]: 13%
- Total Cell Count [8]: 461
- Population Apoptotic (%) [9]: 17%
- Population Fragmented Nuclei (%) [9]: 15%
- Population Healthy Nuclei (%) [9]: 79%
- Population Hoechst High Intensity Objects (%) [9]: 1%
- Population Mitochondria Different-Phenotype (%) [9]: 7%
- Population Mitotic Cells (%) [9]: 82%
- Population Normal (%) [9]: 98%
- Population Pyknosed Nuclei (%) [9]: 5%
- Population Tubulin-Different-Phenotype (%) [9]: 8%
- Total Cell Count [9]: 1149
- Population Apoptotic (%) [10]: 36%
- Population Fragmented Nuclei (%) [10]: 14%
- Population Healthy Nuclei (%) [10]: 77%
- Population Mitochondria Different-Phenotype (%) [10]: 18%
- Population Mitotic Cells (%) [10]: 63%
- Population Normal (%) [10]: 97%
- Population Pyknosed Nuclei (%) [10]: 8%
- Population Tubulin-Different-Phenotype (%) [10]: 9%
- Total Cell Count [10]: 631
- Population Apoptotic (%) [11]: 24%
- Population Fragmented Nuclei (%) [11]: 12%
- Population Healthy Nuclei (%) [11]: 78%
- Population Mitochondria Different-Phenotype (%) [11]: 17%
- Population Mitotic Cells (%) [11]: 75%
- Population Normal (%) [11]: 97%
- Population Pyknosed Nuclei (%) [11]: 8%
- Population Tubulin-Different-Phenotype (%) [11]: 9%
- Total Cell Count [11]: 713
- Population Apoptotic (%) [12]: 31%
- Population Fragmented Nuclei (%) [12]: 15%
- Population Healthy Nuclei (%) [12]: 79%
- Population Hoechst High Intensity Objects (%) [12]: 4%
- Population Mitochondria Different-Phenotype (%) [12]: 16%
- Population Mitotic Cells (%) [12]: 68%
- Population Normal (%) [12]: 95%
- Population Pyknosed Nuclei (%) [12]: 5%
- Population Tubulin-Different-Phenotype (%) [12]: 8%
- Total Cell Count [12]: 702
